Measured values of several laboratories.
Lines come from different studies, so protocols differ.
Target: Dual specificity protein kinase CLK4 (CLK4, Homo sapiens, UniProt Q9HAZ1)

| SMILES | test | conditions | remaining binding [%] |
| --- | --- | --- | --- |
| O=C1NC(c2ccccn2)Sc2ccccc21 (stereo not shown) | cell-free assay, competition with immobilised ligand | 1 µM | 97 |
| C=CC(=O)N1CCC(C(=O)NCC(=O)N2CCN(c3nc(-c4cnc(N)nc4C(F)F)nc(N4CCOCC4)n3)CC2)CC1 | binding, competition with immobilised ligand | 1 µM | 100 |
| CC1CCCN1c1nccc(-c2cnn3ncccc23)n1 (stereo not shown) | binding | 1 µM | 55 |
| C[C@@H](c1ccc(-n2cnc3c(N)ncnc32)cc1)N1CCc2nn(C)c(Cc3ccccc3)c2C1=O | binding, competition with immobilised ligand | 0.1 µM | 100 |
| Cc1cnc(Nc2ccc(C(=O)N3CCC(N4CCCC4)CC3)cc2)nc1-c1cc2ccccc2s1 | binding, competition with immobilised ligand | 1 µM | 11 |
| CC1=C(C#N)C(c2ccc3c(c2)c(NC(=O)c2ccccc2C)nn3C)C(C#N)=C(C)N1 | cell-free assay, competition with immobilised ligand | 1 µM | 76 |
| FC(F)(F)Oc1cccc(-c2cnc3ccc(-c4ccncc4)nn23)c1 | cell-free assay, competition with immobilised ligand | 5 µM | 7.8 |
| O=C(c1ccc(Nc2nccc(-c3cc4ccccc4s3)n2)cc1)N1CCC(N2CCCC2)CC1 | binding, competition with immobilised ligand | 1 µM | 27 |
| COc1cnc(Nc2cccc(S(N)(=O)=O)c2)nc1N1CCN(c2ccccc2)CC1 | binding, competition with immobilised ligand | 1 µM | 100 |
| CN(C)c1nccc(-c2cnc3ncccn23)n1 | binding | 1 µM | 14 |
| CO[C@@H](C)c1c(Nc2ccc([C@H](N(C)C(=O)C3CCS(=O)(=O)CC3)C(F)(F)F)cc2)cnc2cc(Cl)nn12 | cell-free assay, competition with immobilised ligand | 1 µM | 94 |
| N[C@H]1CCN(c2nccc(-c3cnn4ncccc34)n2)C1 | binding | 1 µM | 22 |
| CC(C)(O)c1cncc(-c2nc3ccc(F)cc3n2C2CC2)c1 | cell-free assay, competition with immobilised ligand | 1 µM | 54 |
| O=C(NCC1CCOCC1)c1n[nH]cc1NC(=O)c1c(F)cccc1F | binding, competition with immobilised ligand | 1 µM | 32 |
| c1cnn2ncc(-c3ccnc(N4CCC45COC5)n3)c2c1 | binding | 1 µM | 6.2 |
| Cc1c(NC(=O)c2cc(C(N)=O)nc3cc(F)ccc23)c(C(F)(F)F)nn1Cc1ccc(C(C)(C)C)cc1 | cell-free assay, competition with immobilised ligand | 1 µM | 100 |
| C[C@@H]1CCN(c2nccc(-c3cnn4ncccc34)n2)C1 | binding | 1 µM | 12 |
| Cc1noc([C@H]2C[C@@H](c3ccc(C(F)(F)F)cc3)CN(C(=O)N3CCS(=O)(=O)C3)C2)n1 | cell-free assay, competition with immobilised ligand | 1 µM | 83 |
| COc1ccnn2ncc(-c3ccnc(N(C)C)n3)c12 | binding | 1 µM | 4.2 |
| O=C(c1ccc(Nc2ncc(Cl)c(-c3ccc(Cl)s3)n2)cc1)N1CCC(N2CCCC2)CC1 | binding, competition with immobilised ligand | 1 µM | 2.1 |
| O=C(NCCCC1CCCCC1)c1ccc(CNC(=O)c2cnn(-c3ccccc3)c2C(F)(F)F)cc1 | cell-free assay, competition with immobilised ligand | 0.1 µM | 100 |
| CN(C)c1ncc(F)c(-c2cnn3ncccc23)n1 | binding | 1 µM | 61 |
